Bioassay records deposited in PubChem BioAssay by Broad Institute.
HIV Env fusion: inhibitors of HIV Env-mediated cell fusion; 360,000 compounds, 1.1% hits; AID 651610; inhibition, % at 12.3 µM; HeLa-JRFL Env/CEM21 cell fusion, luciferase;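 active = mean replicate inhibition score of at least 50 and every replicate individually at or above 50; inconclusive = only one of the two criteria met; inactive = mean below 50 and not all replicates reaching 50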;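 also: 0% = plate neutral controls and 100% = maraviroc near 300 nM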
miR-122 sensor: inhibitors of miR-122 in Huh7 cells; Huh7 miR-122 Renilla luciferase sensor, 48 h; neutral wells = 0, positive control = 100; activation (reporter increase), % at 12.5 µM; 340,000 compounds, 0.3% hits;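 active = mean replicate activation score at least 90 and every replicate individually at or above 90; inconclusive = only one of the two criteria met; inactive = neither criterion met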;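 also: higher luciferase means less miR-122 activity so hits act as miR-122 inhibitors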
Ecoli rRNA inh: inhibitors of bacterial rRNA selective over humanized ribosomes. 350,000 compounds, 1.6% hits. AID 720706. E. coli WT GFP vs humanized-ribosome RFP mutants, fluorescence, 24 h; stronger effect = lower value; DMSO median 0, no signal -100. GFP signal change (wild-type ribosome), % (no concentration beside the values);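 active = significant combined selectivity score with lowered wild-type GFP, culture density cut under 30%, mutant RFP and density less affected; inactive = any of these conditions unmet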
FN deposit inh: fibronectin deposition inhibition; AH1F fibroblasts, Alexa488-fibronectin deposition fluorescence, overnight; inhibition, % at 12.6 µM; 350,000 compounds, 0.086% hits;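 active = mean inhibition across replicates of 30% or more, regardless of how many single replicates reach that level; inconclusive = mean under 30% yet at least half of replicates reach 30%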;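 also: positive control wells lacked labelled fibronectin entirely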
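Material: AH1F fibroblast monolayer depositing Alexa488-labelled fibronectin into matrix | Input: 10000 AH1F cells/well | Medium: DMEM plus 2% serum, read in PBS | Reagent: Alexa488-fibronectin, 24 nM final in well | Compound dosing: One dose per compound, pinned | Schedule: 1 h adhesion, overnight exposure | Measured by: Fluorescence at 485 nm excitation, 525 nm emission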
Vif inh: HIV Vif inhibition. 340,000 compounds, 0.35% hits. inhibition, % at 7.49 µM. HEK293T cells, Vif self-association by quenched fluorescence, imaging, 24 h. AID 602346; in the data active = inhibition above about 50%, passing the limit was not always enough; inconclusive = no clear call, values can overlap the other calls; inactive = below about 31%
S100A4 inh HTS: blocks human S100A4 binding to myosin IIA peptide. inhibition, % at 10.7 µM. 360,000 compounds, 0.14% hits. S100A4/TAMRA-MyoIIA peptide fluorescence polarization. P26447;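 active = mean inhibition of at least 70% across replicates, with every replicate also reaching that level; inconclusive = mean inhibition reaches 70% but some replicates fall short; inactive = mean inhibition below 70%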
Target sequence (P26447 whole entry, looked up): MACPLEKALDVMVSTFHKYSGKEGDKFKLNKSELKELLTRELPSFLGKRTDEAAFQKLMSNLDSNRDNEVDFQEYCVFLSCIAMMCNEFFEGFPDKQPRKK
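Material: S100A4 monomer (human). Medium: Calcium-containing HEPES buffer, pH 7.2. Probe or stimulus: labelled myosin peptide probe, 5 nM. Compound dosing: one concentration per compound. Timing: polarization read 5 min after assay mix addition, stable 5–60 min. Benchmarks: DMSO as neutral control, TFP as positive control.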
An asterisk follows results filed as active; [ ] = dose if it differs, or a comment. Rows were chosen to be rich in hits. Some 2.6% of all compounds tested hit in one or more screens of this group.

What do the screens show for `CN1CCN(C(=O)C[C@@H]2CC[C@@H]3[C@H](COC[C@@H](O)CN3C(=O)Nc3cc(Cl)cc(Cl)c3)O2)CC1`?
miR-122 sensor: -4[16.7 µM]; Ecoli rRNA inh: -31; FN deposit inh: -1; S100A4 inh HTS: 4

Results for C[C@H](CO)N1C[C@H](C)[C@@H](CN(C)CC2CC2)Oc2c(NC(=O)C3CC3)cccc2C1=O ?
HIV Env fusion: 44; miR-122 sensor: 149*[16.7 µM]; Ecoli rRNA inh: 2; FN deposit inh: 6; Vif inh: -3; S100A4 inh HTS: 4

What do the screens show for `O=C(Nc1ccc(F)cc1)N1CCCCN2[C@H](CO)[C@H](c3ccc(C#Cc4ccccn4)cc3)[C@H]2C1`?
miR-122 sensor: 10[16.7 µM]; Ecoli rRNA inh: 1; S100A4 inh HTS: 87*

What do the screens show for `Cc1ccc(NC(=O)c2c(C(F)(F)F)nn(C)c2SCc2ccc(Cl)cc2)cc1C`?
HIV Env fusion: 54; miR-122 sensor: 3; FN deposit inh: -11; Vif inh: -19

Results for C[C@@H]1CN([C@@H](C)CO)C(=O)c2cc(NC(=O)c3ccncc3)ccc2O[C@@H](C)CCCCO[C@H]1CN(C)S(=O)(=O)c1cn(C)cn1 ?
HIV Env fusion: 5[16.7 µM]; miR-122 sensor: 8[16.7 µM]; Ecoli rRNA inh: 7; S100A4 inh HTS: -5

How did O=C(Nc1ccc([N+](=O)[O-])cc1)Nc1ccc(Cl)cc1F do in these assays?
HIV Env fusion: 66*; Ecoli rRNA inh: -50; FN deposit inh: -1; Vif inh: 5; S100A4 inh HTS: -4

How did C[C@H]1CN([C@@H](C)CO)C(=O)c2cc(NS(=O)(=O)c3ccccc3)ccc2O[C@H]1CN(C)C(=O)Nc1ccccc1 do in these assays?
HIV Env fusion: 3[16.7 µM]; miR-122 sensor: -2[16.7 µM]; Ecoli rRNA inh: 3; S100A4 inh HTS: 14

How did CCOC(=O)c1cc(C)n(-c2ccc(Cl)cc2)c1C do in these assays?
HIV Env fusion: 5; Ecoli rRNA inh: -23*; FN deposit inh: -4; Vif inh: -6; S100A4 inh HTS: 5

Results for COc1ccc([N+](=O)[O-])cc1NC(=O)c1ccc(CN(c2ccc(C)c(C)c2)S(C)(=O)=O)cc1 ?
HIV Env fusion: -12; Ecoli rRNA inh: 10; FN deposit inh: -6; Vif inh: 15; S100A4 inh HTS: 1

What do the screens show for `CCCN1C[C@H](C)[C@H](OC)CN(C)C(=O)c2cc(NC(=O)c3ccno3)ccc2OC[C@H]1C`?
HIV Env fusion: -7[16.7 µM]; Ecoli rRNA inh: 4; FN deposit inh: -13; S100A4 inh HTS: 0

What do the screens show for `C/C=C/c1ccc([C@@H]2[C@@H](CO)N(C(C)=O)C23CN(C(=O)c2ccncc2)C3)cc1`?
Ecoli rRNA inh: 2; S100A4 inh HTS: -11

How did O=C(CN1C(=O)c2ccccc2S1(=O)=O)c1ccc2c(c1)OCCO2 do in these assays?
HIV Env fusion: 84*; miR-122 sensor: 1; Ecoli rRNA inh: 13; FN deposit inh: 6; Vif inh: 2; S100A4 inh HTS: 1

What do the screens show for `Cc1ccc(S(=O)(=O)Nc2ccc3c(c2)CC(=O)N([C@@H](C)CO)C[C@@H](C)[C@@H](CN(C)S(C)(=O)=O)O3)cc1`?
HIV Env fusion: 0[16.7 µM]; miR-122 sensor: -1[16.7 µM]; Ecoli rRNA inh: 2; FN deposit inh: 0; S100A4 inh HTS: 0

How did COc1ccc(S(=O)(=O)Nc2ccc3c(c2)CC(=O)N([C@@H](C)CO)C[C@@H](C)[C@@H](CN(C)S(=O)(=O)c2ccccc2)O3)cc1 do in these assays?
HIV Env fusion: 8[16.7 µM]; miR-122 sensor: 0[16.7 µM]; Ecoli rRNA inh: 1

What do the screens show for `COc1cc(/C=C2\CC/C(=C\c3cc(OC)c(O)c(OC)c3)C2=O)cc(OC)c1O`?
HIV Env fusion: 77*; FN deposit inh: 1; Vif inh: -17; S100A4 inh HTS: -10

What do the screens show for `COc1cccc(S(=O)(=O)N(C)C[C@@H]2Oc3cc(C4=CCCCC4)ccc3S(=O)(=O)N([C@@H](C)CO)C[C@@H]2C)c1`?
HIV Env fusion: 55*[16.7 µM]; miR-122 sensor: -8[16.7 µM]; Ecoli rRNA inh: 0; S100A4 inh HTS: 2

What do the screens show for `C[C@H]1CN([C@@H](C)CO)C(=O)Cc2cc(NS(=O)(=O)c3ccccc3)ccc2O[C@H]1CN(C)C(=O)Nc1ccc(F)cc1`?
miR-122 sensor: 1[16.7 µM]; Ecoli rRNA inh: 4; FN deposit inh: 3; S100A4 inh HTS: -80

Results for O=c1oc2ccccc2c(NCc2ccccc2)c1[N+](=O)[O-] ?
miR-122 sensor: -2; Ecoli rRNA inh: -21; FN deposit inh: 0; Vif inh: -4; S100A4 inh HTS: -13

What do the screens show for `CC(C)(C)c1ccc(C(=O)CC(=O)c2cc(Cl)ccc2O)cc1`?
HIV Env fusion: 83*; miR-122 sensor: 7; Vif inh: -9

How did CC(=O)Nc1ccc(NC(=O)C2CCCCC2C(=O)O)cc1 (stereo not given) do in these assays?
HIV Env fusion: 18; FN deposit inh: -1; Vif inh: 0

What do the screens show for `COc1ccc(N2CC(O)=C(c3nc4ccccc4s3)C2=N)c(OC)c1`?
HIV Env fusion: -1; miR-122 sensor: 102*; FN deposit inh: -3; Vif inh: 1

What do the screens show for `C[C@H]1CN([C@@H](C)CO)C(=O)c2cccc(NC(=O)Nc3ccc(F)cc3)c2O[C@H]1CN(C)C`?
miR-122 sensor: -4[16.7 µM]; Ecoli rRNA inh: 1; FN deposit inh: 6; S100A4 inh HTS: 26

Results for COc1ccc(N(CC(=O)NCCSC2CCCCC2)S(=O)(=O)c2ccc(C)cc2)cc1 ?
HIV Env fusion: 33; miR-122 sensor: -3; FN deposit inh: 2; Vif inh: 5; S100A4 inh HTS: -3

Results for O=C1c2ccccc2C2=Nc3ccccc3SC(c3cccc(F)c3)C12 (stereo not given) ?
HIV Env fusion: -103; miR-122 sensor: 246*; FN deposit inh: 23; Vif inh: -1

What do the screens show for `CC(=O)NC(c1ccc(C)cc1)c1cc([N+](=O)[O-])c2cccnc2c1O` (stereo not given)?
HIV Env fusion: 48*; Ecoli rRNA inh: -25*; FN deposit inh: 8; Vif inh: -2; S100A4 inh HTS: -12

How did O=C(C[C@@H]1CC[C@@H]2[C@H](COC[C@@H](O)CN2CC2CC2)O1)NCC1CC1 do in these assays?
miR-122 sensor: 2[16.7 µM]; Ecoli rRNA inh: -2; FN deposit inh: -2; S100A4 inh HTS: -2

How did COCCCNc1ccn2nc(-c3cccc(Cl)c3)cc2n1 do in these assays?
HIV Env fusion: -337; Ecoli rRNA inh: -12; FN deposit inh: 3; Vif inh: -8; S100A4 inh HTS: -2
